ERAP1 inh = human ERAP1 aminopeptidase inhibitors, primary screen, biochemical, single point, plate reader; Endoplasmic reticulum aminopeptidase 1 (Homo sapiens), Q9NZ08; recombinant ERAP1, Leu-AMC fluorescence, 60 min; inhibition, % at 10.7 µM; hit rate 0.15% among 340,000; AID 652197, 2013;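 active means mean replicate inhibition of at least 30%, or all replicates individually reaching that 30% level; inactive means mean below 30% and not every replicate reaching it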;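 further: 0% = neutral control wells and 100% = L-leucinethiol positive control wells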
F508del corr = F508del CFTR correction, initial screen, CFBE line, single point | CFBE cells, YFP halide quenching; stimulated with forskolin plus potentiator P3; % fluorescence drop versus neutral controls | activity (quench increase), % at 7.58 µM | hit rate 0.36% among 350,000 | AID 720511, 2013;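 active means mean added fluorescence quench of at least 8% versus neutral control, with both replicates also reaching 8%; inconclusive means only one of the mean or replicate conditions met; inactive means mean below 8% and not both replicates reaching 8%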;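 further: cells transiently co-express mutant CFTR-F508del with the halide-sensitive YFP; corrector assay measuring rescue of mutant channel to the surface after 24 h compound exposure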
rRNA inh HTS = reduced GFP signal of wild-type E. coli, primary screen, bacterial rRNA inhibitor project, GFP/RFP fluorescence, OD600, single point | hit rate 1.6% among 350,000 | E. coli WT GFP vs humanized-ribosome RFP mutants, 24 h; stronger effect = lower value; DMSO median 0, no signal -100 | GFP signal change (wild-type ribosome), % (test concentration not listed);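 active means significant combined selectivity score with lowered wild-type GFP, culture density cut under 30%, mutant RFP and density less affected; inactive means any of these conditions unmet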
SIRT5 inh = SIRT5 desuccinylase inhibitors, primary screen, biochemical, fluorescence imaging, single point, set 5 | NAD-dependent protein deacylase sirtuin-5, mitochondrial (Homo sapiens), Q9NXA8 | Purified SirT5, succinyl-peptide AMC, trypsin-coupled fluorescence | inhibition, % at 15 µM | hit rate 1.1% among 330,000; in the data active means inhibition above about 15%; inconclusive means no clear call, values can overlap the other calls
Target sequence (Q9NXA8 whole entry, looked up): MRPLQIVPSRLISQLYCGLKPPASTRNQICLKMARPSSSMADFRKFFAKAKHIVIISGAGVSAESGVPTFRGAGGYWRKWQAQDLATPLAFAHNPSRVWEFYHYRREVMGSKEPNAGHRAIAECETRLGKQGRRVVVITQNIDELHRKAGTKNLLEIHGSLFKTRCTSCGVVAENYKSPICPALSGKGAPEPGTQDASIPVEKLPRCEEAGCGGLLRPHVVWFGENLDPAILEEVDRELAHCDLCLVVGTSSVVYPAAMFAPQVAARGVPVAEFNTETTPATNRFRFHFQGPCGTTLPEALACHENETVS
S100A4 MyoIIA = inhibitors of S100A4-myosin IIA peptide binding, primary screen, biochemical, fluorescence polarization, TAMRA-MyoIIA peptide; hit rate 0.14% among 360,000; AID 652163, 2013; Protein S100-A4 (Homo sapiens), P26447; inhibition, % at 10.7 µM;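 active means mean inhibition of at least 70% across replicates, with every replicate also reaching that level; inconclusive means mean inhibition reaches 70% but some replicates fall short; inactive means mean inhibition below 70%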
Target sequence (P26447 whole entry, looked up): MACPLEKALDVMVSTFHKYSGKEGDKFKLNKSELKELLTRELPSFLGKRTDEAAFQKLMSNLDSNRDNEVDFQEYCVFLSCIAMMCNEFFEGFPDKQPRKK
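incubation = readout 5 min after mixing, signal stable up to 60 min | system = S100A4 monomer protein | buffer or medium = HEPES pH 7.2 with CaCl2, KCl, NaCl, DTT, Triton | benchmarks = neutral control DMSO, positive control TFP | also added = fluorescent myosin IIA peptide, 5 nM | compound dosing = one concentration per compound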
AID977621 = growth inhibition of wild-type GFP E. coli, dose response, H69 mutant RFP, cherry-pick; activity change, negative = inhibition at 50 µM; 1,900 tested, under 10 active; AID 977621, 2014; E. coli wild-type GFP strain growth, fluorescence, 24 h; shares compounds with rRNA inh HTS;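 active means Wild-type ribosome reporter drop at least double the humanized mutant ribosome reporter drop, growth loss under a set limit; inconclusive means no clear call, values can overlap the other calls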;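 further: wild-type GFP and H69 mutant RFP strains grown together 50/50 in each well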
AID977628 = E. coli growth inhibition, wild-type GFP versus h24 humanized RFP strain, dose response, h24 mutant RFP vs wild-type GFP, cherry-pick; AID 977628, 2014; shares compounds with rRNA inh HTS; E. coli WT GFP strain growth, fluorescence, 24 h; activity change, negative = inhibition at 50 µM; 1,900 tested, under 10 active;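 active means compound lowering the normal-ribosome reporter at least twice as much as the humanized-ribosome reporter, growth loss under a set limit; inconclusive means no clear call, values can overlap the other calls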;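 further: wild-type GFP and h24 humanized RFP strains co-cultured 1 to 1 per well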
* marks the source's active call; other numbers are inactive results; ? = inconclusive; . = no result shown. Hits are enriched below; roughly 3.1% of the tested compounds scored in any of these assays.

SMILES | ERAP1 inh | F508del corr | rRNA inh HTS | SIRT5 inh | S100A4 MyoIIA | AID977621 | AID977628
CC(C)Oc1cccc(C(=O)C2CCCN(Cc3ccc4nonc4c3)C2)c1 (stereo unspecified) | -2.5 | 2.1 | -28.6* | 0.1 | 0.2 | ? | .
O=C(COC(=O)c1cccc(S(=O)(=O)N2CCCCC2)c1)NCc1cccc(Cl)c1 | 1.0 | -1.9 | -15.1* | 0.2 | 5.9 | . | 2.4
Cn1cnc([N+](=O)[O-])c1Sc1ncnc2nc[nH]c12 | -0.1 | 1.5 | -0.8 | 2.7 | 0.4 | . | .
O=C(NCC[C@@H]1CC[C@H](NS(=O)(=O)c2ccc(Cl)cc2)[C@H](CO)O1)Nc1ccc(F)cc1 | . | 0.7 | -10.6 | -8.2 | . | . | .
C[C@H]1CN([C@@H](C)CO)C(=O)c2cc(NC(=O)CCC(F)(F)F)ccc2O[C@H]1CN(C)C(=O)Nc1cccc2ccccc12 | -3.6 | 1.4 | -0.1 | 8.2 | -9.7 | . | .
C[C@@H]1CN([C@H](C)CO)C(=O)c2cc(NC(=O)C3CCCCC3)ccc2O[C@H]1CN(C)S(=O)(=O)c1ccc(Cl)cc1 | 4.3 | 0.9 | -3.0 | 1.8 | 5.3 | . | .
CN1OC[C@@H]2CN(C(=O)c3ccco3)[C@H](c3ccc(-c4ccc(C#N)cc4)cc3)C[C@@H]21 | 1.6 | 2.3 | -18.7* | -1.3 | 1.8 | -5.44 | -4.72
Cc1cccc(C)c1NC(=O)CNC(=O)C(C)N1CCN(c2cccc(Cl)c2)CC1 (stereo unspecified) | -2.0 | -1.0 | -22.0* | -1.6 | 55.0 | . | -15.9
O=C(Nc1ccc(Cl)c(Cl)c1)N[C@H]1CC[C@@H](CCn2cc(C3CCCCC3)nn2)O[C@@H]1CO | -2.0 | 2.3 | -44.5* | -2.7 | -16.7 | . | ?
C=CCn1c(SCc2n[nH]c(=S)n2-c2ccccc2)nnc1-c1ccccc1 | 0.6 | 0.4 | -21.5* | -1.3 | 5.8 | . | ?
CCc1cc(C(c2cccc(OC)c2)N2CCOCC2)c(NC(=O)c2ccccc2)s1 (stereo unspecified) | 2.8 | . | -2.3 | -0.6 | -5.7 | . | .
Nc1ccccc1C#CC(=O)c1ccccc1 | -4.9 | -4.9 | -22.9* | -6.9 | 4.1 | . | ?
CCS(=O)(=O)NCC[C@H]1CC[C@@H](NC(=O)Cc2ccccn2)[C@H](CO)O1 | 1.1 | 0.0 | -1.3 | -0.4 | 15.3 | . | .
C[C@H](CO)N1C[C@H](C)[C@@H](CN(C)C(=O)NC2CCCCC2)Oc2cc(/C=C/c3ccccc3)ccc2S1(=O)=O | -3.1 | -0.3 | -1.8 | -6.9 | 10.0 | . | .
Cc1cccc(C(=O)NCC(=O)NCCSc2ccc(Br)cc2)c1 | -5.0 | -0.4 | -22.3* | 0.0 | 0.6 | -10.1 | .
O=C(c1ccc(-n2cccn2)cc1)N1CCc2ccccc2C1 | . | -1.2 | -27.3* | -2.0 | -6.2 | -5.85 | ?
O=C1c2cccc3cccc(c23)C(=O)N1Cc1cccnc1 | . | 2.4 | 11.5 | -5.4 | 3.8 | . | .
COc1ccc(C(=O)c2ccc(OC)cc2OC)cc1 | 5.2 | ? | -1.3 | 4.2 | 10.3 | . | .
Cc1ccc(NC(=O)COC(=O)CCNS(=O)(=O)c2c(Cl)cccc2Cl)cc1 | -3.6 | 6.1 | -14.4* | -0.9 | -2.7 | 3.43 | -8.09
O=C(Nc1ccc(S(=O)(=O)Nc2ccccc2)cc1)C1CC1 | 1.6 | -1.9 | -1.1 | -2.9 | -2.2 | . | .
Cc1cc(=O)[nH]c(SCC(=O)c2ccc(F)c(C)c2)n1 | -0.2 | 3.9 | -2.7 | 2.5 | 7.5 | . | .
CCCN(C)C[C@H]1OCCCC[C@@H](C)Oc2ccc(NC(=O)NC(C)C)cc2C(=O)N([C@H](C)CO)C[C@@H]1C | 1.3 | -1.7 | 5.4 | 1.1 | 0.2 | . | .
O=C(NCc1nc2ccccc2[nH]1)c1ccc(S(=O)(=O)N2CCCC2)cc1 | -4.9 | 3.0 | -28.6* | -3.9 | -0.3 | -19.1 | .
COc1ccc(-c2csc(C)n2)cc1Br | 0.8 | 0.9 | -29.4* | 0.9 | 0.4 | -17.4 | -12.6
C[C@@H]1CCCCO[C@@H](CN(C)C(=O)Nc2cccc3ccccc23)[C@H](C)CN([C@@H](C)CO)C(=O)c2cc(NS(=O)(=O)c3ccc(Cl)cc3)ccc2O1 | -1.5 | 3.9 | 6.4 | 7.3 | 0.6 | . | .
SMILES | ERAP1 inh | F508del corr | rRNA inh HTS | SIRT5 inh | S100A4 MyoIIA | AID977621 | AID977628
O=C(C[C@H]1CC[C@@H]2[C@H](COC[C@H](O)CN2Cc2cccc(C(F)(F)F)c2)O1)NCCc1ccncc1 | -1.3 | -0.1 | 1.3 | 1.4 | 6.0 | . | .
C[C@H](CO)N1C[C@H](C)[C@@H](CN(C)CC2CCOCC2)Oc2cc(-c3cccnc3)ccc2S1(=O)=O | 1.1 | -1.8 | 0.5 | 1.1 | 3.9 | . | .
O=C1N2c3ccccc3CCc3cccc(c32)C1(O)C(F)(F)F (stereo unspecified) | 0.6 | 0.9 | -16.7* | -5.4 | 0.8 | -14.4 | .
COc1cc2c(cc1OC)C1(C)N(CC2)C(C(C)=O)=NN1c1ccc(Cl)cc1 (stereo unspecified) | -2.1 | 1.1 | -17.1* | -0.1 | 2.1 | -3.4 | .
O=C1c2ccccc2C(c2nnnn2C2CCCCC2)N1CCc1ccc(O)cc1 (stereo unspecified) | . | -1.7 | -17.9* | 0.0 | -3.3 | 7.86 | -5.46
C[C@@H]1CN([C@@H](C)CO)C(=O)c2cc(NC(=O)Nc3cccc4ccccc34)ccc2O[C@@H](C)CCCCO[C@@H]1CN(C)C | . | -1.9 | -4.5 | . | . | -2.04 | ?
CC(=O)c1cccc(NC(=O)C2CCCN(S(C)(=O)=O)C2)c1 (stereo unspecified) | -2.6 | 1.6 | -27.3* | -6.4 | -0.4 | 2.1 | 1.1
CCCC(=O)N1CCC2(CC1)CN(C(=O)Nc1c(C)noc1C)[C@@H](CO)c1c2c2ccc(OC)cc2n1C | 2.2 | 1.1 | -4.5 | -4.1 | 2.6 | . | .
C=CC[C@H](CC(=O)N(CCO)Cc1ccccc1)C(=O)N[C@H](COC(=O)[C@H](CC=C)CC(=O)OC(C)(C)C)Cc1ccccc1 | -2.8 | -0.8 | 4.4 | . | -2.3 | . | .
Cc1cc(SCc2ccccc2Cl)nc(=O)[nH]1 | 0.7 | -3.9 | -5.0 | -0.6 | -0.5 | . | .
Cc1ccc2oc(C(=O)N(C)Cc3ccc(C)o3)c(C)c2c1 | 2.4 | -2.2 | -29.8* | -2.0 | -0.5 | -5.21 | -3.37
CN(C)CC(=O)N[C@@H]1CC[C@@H](CCNC(=O)Nc2ccc(Cl)cc2)O[C@H]1CO | -1.8 | 0.3 | -27.6* | 8.4 | 5.2 | . | ?

Screening data as filed in PubChem BioAssay.
